Data on 18 molecules can be found in ChEMBL document CHEMBL4351015, “Design, synthesis and biological evaluation of 3-(imidazo[1,2-a]pyrazin-3-ylethynyl)-2-methylbenzamides as potent and selective pan-tropomyosin receptor kinase (TRK) inhibitors” (Eur J Med Chem, 2019).

Calls of active or inactive are those of the source. The calls are words filed in the database; no cut-off is given here.

Data set [1] deals with Tyrosine-protein kinase ABL1 (Homo sapiens, UniProt P00519). Description: Inhibition of recombinant full length human His-tagged ABL1 expressed in baculovirus infected insect cells using tyr 02 as substrate incubated for 2 hr by Z'-Lyte assay.
For data set [2], the target named is BDNF/NT-3 growth factors receptor (Homo sapiens, UniProt Q16620). Kind of data set: Inhibition of recombinant human His-tagged TrkB catalytic domain (526 to 838 residues) expressed in baculovirus expression system using tyr 01 as substrate incubated for 1 hr by Z'-Lyte assay.
For data set [3], the target named is High affinity nerve growth factor receptor (Homo sapiens, UniProt P04629). Kind of data set: Inhibition of recombinant human His-tagged TrkA catalytic domain (441 to 796 residues) expressed in baculovirus expression system using tyr 01 as substrate incubated for 1 hr by Z'-Lyte assay.
Data set [4] deals with SH-SY5Y. Description: Neurotoxicity in human SH-SY5Y cells assessed as reduction in cell viability incubated for 72 hrs by CCK8 assay. The format is toxicity, cell-based.
The test system of data set [5] is SH-SY5Y. Kind of data set: Antiproliferative activity against human SH-SY5Y cells transfected with TrkB (unknown origin) assessed as reduction in cell viability incubated for 72 hrs by CCK8 assay. The format is functional, cell-based. Summed up: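 SH-SY5Y-TrkB cells (SH-SY5Y stably transfected with pRP-TrkB, kept under 0.5 µg/ml puromycin in 1:1 MEM/F-12 with 10% FBS) seeded at 1500-3000/well, left overnight. Compounds 0.000457–3 µM were then added with or without BDNF 10 ng/ml for 72 h. Read-out by CCK8. IC50 came from concentration-response curve fitting, reported as mean ± SD from at least three independent experiments.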

Data set [6] has as its target NT-3 growth factor receptor (Homo sapiens, UniProt Q16288). Description: Inhibition of recombinant human His-tagged TrkC cytoplasmic domain (510 to 825 residues) expressed in baculovirus using tyr 01 as substrate incubated for 1 hr by Z'-Lyte assay.

Tyrosine-protein kinase ABL1, sequence (P00519 whole entry, the tested form may be a part): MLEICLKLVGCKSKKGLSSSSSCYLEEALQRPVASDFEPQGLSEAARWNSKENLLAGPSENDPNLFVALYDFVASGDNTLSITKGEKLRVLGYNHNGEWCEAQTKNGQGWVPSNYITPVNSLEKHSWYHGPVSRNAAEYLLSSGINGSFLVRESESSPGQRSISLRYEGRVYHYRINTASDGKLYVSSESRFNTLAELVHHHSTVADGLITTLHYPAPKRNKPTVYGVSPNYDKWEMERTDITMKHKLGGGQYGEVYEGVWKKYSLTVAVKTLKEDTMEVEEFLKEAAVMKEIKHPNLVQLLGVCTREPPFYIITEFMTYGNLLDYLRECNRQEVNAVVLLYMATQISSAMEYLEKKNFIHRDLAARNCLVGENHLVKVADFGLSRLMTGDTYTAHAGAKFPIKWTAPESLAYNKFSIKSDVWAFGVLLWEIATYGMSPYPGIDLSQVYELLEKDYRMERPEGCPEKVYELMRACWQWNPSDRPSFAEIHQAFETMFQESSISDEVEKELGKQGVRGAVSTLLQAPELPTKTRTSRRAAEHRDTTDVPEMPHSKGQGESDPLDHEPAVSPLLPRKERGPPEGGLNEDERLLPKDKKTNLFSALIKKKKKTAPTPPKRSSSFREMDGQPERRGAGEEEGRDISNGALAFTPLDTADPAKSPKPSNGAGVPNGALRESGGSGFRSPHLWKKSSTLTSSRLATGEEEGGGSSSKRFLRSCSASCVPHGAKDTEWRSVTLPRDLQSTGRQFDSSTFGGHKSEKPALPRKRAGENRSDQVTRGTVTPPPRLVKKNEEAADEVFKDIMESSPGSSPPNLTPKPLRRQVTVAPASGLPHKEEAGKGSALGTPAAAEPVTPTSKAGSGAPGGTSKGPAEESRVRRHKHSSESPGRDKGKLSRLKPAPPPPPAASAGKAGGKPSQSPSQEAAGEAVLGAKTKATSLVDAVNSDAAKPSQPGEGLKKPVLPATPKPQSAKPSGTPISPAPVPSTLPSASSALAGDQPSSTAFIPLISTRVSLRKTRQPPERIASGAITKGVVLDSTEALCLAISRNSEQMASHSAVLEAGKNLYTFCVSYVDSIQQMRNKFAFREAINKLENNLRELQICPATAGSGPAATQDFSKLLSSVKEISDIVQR
High affinity nerve growth factor receptor, sequence (P04629 whole entry, the tested form may be a part): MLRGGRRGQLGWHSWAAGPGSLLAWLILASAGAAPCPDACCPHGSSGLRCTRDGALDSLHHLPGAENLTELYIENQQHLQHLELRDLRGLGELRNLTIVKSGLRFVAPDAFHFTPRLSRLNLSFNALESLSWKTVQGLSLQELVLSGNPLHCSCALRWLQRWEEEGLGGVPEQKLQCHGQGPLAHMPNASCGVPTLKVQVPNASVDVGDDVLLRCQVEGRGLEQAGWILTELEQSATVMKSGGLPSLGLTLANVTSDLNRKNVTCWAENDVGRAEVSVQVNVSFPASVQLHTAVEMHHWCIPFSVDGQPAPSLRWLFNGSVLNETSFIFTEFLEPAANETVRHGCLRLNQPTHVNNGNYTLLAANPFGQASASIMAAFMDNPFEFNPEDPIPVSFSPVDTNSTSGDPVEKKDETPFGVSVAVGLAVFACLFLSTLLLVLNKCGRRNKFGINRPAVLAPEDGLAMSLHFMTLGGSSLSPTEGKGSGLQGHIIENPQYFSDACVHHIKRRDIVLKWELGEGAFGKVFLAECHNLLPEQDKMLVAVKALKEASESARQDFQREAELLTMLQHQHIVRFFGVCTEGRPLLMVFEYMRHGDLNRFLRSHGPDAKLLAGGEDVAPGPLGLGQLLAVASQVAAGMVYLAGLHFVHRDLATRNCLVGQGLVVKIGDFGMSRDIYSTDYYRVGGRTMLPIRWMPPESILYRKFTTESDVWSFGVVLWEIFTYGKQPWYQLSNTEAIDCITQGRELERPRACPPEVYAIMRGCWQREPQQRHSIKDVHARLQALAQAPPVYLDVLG
BDNF/NT-3 growth factors receptor, sequence (Q16620 whole entry, the tested form may be a part): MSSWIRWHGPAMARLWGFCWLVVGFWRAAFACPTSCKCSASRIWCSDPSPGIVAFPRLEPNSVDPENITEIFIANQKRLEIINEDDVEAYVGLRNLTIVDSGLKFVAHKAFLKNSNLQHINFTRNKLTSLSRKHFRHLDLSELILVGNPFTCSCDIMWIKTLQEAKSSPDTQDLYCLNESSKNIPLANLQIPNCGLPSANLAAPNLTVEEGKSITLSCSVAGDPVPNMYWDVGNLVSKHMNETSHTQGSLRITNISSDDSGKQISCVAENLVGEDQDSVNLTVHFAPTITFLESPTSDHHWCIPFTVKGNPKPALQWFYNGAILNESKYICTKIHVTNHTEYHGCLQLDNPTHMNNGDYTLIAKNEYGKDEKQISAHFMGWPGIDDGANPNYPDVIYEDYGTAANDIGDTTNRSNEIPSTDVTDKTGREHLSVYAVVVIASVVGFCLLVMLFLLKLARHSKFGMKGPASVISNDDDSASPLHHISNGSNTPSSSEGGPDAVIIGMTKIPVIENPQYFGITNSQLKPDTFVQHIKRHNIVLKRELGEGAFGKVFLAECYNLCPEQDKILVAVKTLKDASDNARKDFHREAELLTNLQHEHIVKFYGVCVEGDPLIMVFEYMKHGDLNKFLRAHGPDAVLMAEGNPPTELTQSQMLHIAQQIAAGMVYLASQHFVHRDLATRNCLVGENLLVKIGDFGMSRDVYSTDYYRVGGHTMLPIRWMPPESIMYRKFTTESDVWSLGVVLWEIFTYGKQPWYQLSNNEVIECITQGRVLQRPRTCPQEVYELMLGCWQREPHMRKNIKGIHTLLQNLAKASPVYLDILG
NT-3 growth factor receptor, sequence (Q16288 whole entry, the tested form may be a part): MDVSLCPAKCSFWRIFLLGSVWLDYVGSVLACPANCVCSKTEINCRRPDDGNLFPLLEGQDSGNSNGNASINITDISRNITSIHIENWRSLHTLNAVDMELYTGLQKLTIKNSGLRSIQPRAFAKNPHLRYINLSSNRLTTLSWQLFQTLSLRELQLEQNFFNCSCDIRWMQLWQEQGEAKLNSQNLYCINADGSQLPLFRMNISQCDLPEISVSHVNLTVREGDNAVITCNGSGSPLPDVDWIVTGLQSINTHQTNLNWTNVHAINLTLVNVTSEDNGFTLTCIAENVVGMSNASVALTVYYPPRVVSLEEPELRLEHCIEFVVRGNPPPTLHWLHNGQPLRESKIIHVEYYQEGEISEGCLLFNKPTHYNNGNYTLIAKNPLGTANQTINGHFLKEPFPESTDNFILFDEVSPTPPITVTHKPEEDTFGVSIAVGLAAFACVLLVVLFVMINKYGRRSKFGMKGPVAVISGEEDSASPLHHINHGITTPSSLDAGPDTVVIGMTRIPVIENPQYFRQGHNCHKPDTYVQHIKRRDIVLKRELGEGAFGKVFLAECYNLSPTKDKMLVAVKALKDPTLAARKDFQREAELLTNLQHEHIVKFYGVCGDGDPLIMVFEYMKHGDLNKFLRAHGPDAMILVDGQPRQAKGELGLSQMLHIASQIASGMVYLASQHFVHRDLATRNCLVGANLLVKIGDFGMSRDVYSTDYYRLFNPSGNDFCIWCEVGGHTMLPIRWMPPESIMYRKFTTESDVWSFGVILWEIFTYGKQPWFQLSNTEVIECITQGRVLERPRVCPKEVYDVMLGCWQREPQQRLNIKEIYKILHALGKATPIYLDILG

For `Cc1c(C#Cc2cnc3cnccn23)cccc1C(=O)Nc1cc(CN2CCN(C)CC2)cc(C(F)(F)F)c1`, the figures for the IC50 in data set [1], in data set [2] and in data set [3] were over 1000 nM, 38.3 nM and 39.8 nM, respectively.

For the molecule `O=C(Nc1cnn2ccc(N3CCC[C@@H]3c3cc(F)ccc3F)nc12)N1CC[C@H](O)C1` [LAROTRECTINIB], in data set [1], the IC50 is over 1000 nM. In the data set with SH-SY5Y [4], the Activity entry is recorded as “Non-Toxic”. Moreover, the result in the data set on SH-SY5Y [5] was Active.

Turning to `Cc1c(C#Cc2cnc3cnc(-c4ccc(N)cc4)cn23)cccc1C(=O)Nc1cc(CN2CCN(C)CC2)cc(C(F)(F)F)c1`, the IC50 in data set [1] was over 1000 nM; in data set [2], 13.1 nM; in data set [3] it was 7.75 nM.

With `COc1c(C#Cc2cnc3cnccn23)cccc1C(=O)Nc1cc(CN2CCN(C)CC2)cc(C(F)(F)F)c1`, the IC50 in data set [1], in data set [2] and in data set [3] was over 1000 nM in each case.

With `CCc1cc(CN2CCN(C)CC2)cc(NC(=O)c2cccc(C#Cc3cnc4cnc(-c5ccc(N)cc5)cn34)c2C)c1`, the IC50 in data set [1] is over 1000 nM; in data set [2], 9.3 nM; in data set [3] it was 3.56 nM.

Turning to `Cc1cc(CN2CCN(C)CC2)cc(NC(=O)c2cccc(C#Cc3cnc4cnc(-c5ccc(N)cc5)cn34)c2C)c1`, the IC50 in data set [1] is over 1000 nM; in data set [2] it was 41.3 nM; in data set [3], 17.4 nM.

On to `Cc1c(C#Cc2cnc3cnc(-c4ccccc4)cn23)cccc1C(=O)Nc1cc(CN2CCN(C)CC2)cc(C(F)(F)F)c1`, for which the IC50 is over 1000 nM in data set [1], 22.7 nM in data set [2] and 29.2 nM in data set [3].

Consider `Cc1ccc(C(=O)Nc2cc(CN3CCN(C)CC3)cc(C(F)(F)F)c2)cc1C#Cc1cnc2cnccn12`, for which the IC50 in data set [2] is 9.37 nM; in data set [3], 8.24 nM.

Take `CN1CCN(Cc2cc(NC(=O)c3cccc(C#Cc4cnc5cnccn45)c3)cc(C(F)(F)F)c2)CC1`: the IC50 in data set [1] is 33.3 nM; in data set [2] it was 43.9 nM; in data set [3], 41.6 nM.

For `Cc1ccc(C#Cc2cnc3cnccn23)cc1C(=O)Nc1cc(CN2CCN(C)CC2)cc(C(F)(F)F)c1`, the IC50 in data set [1], in data set [2] and in data set [3] was over 1000 nM each time.

As to `Cc1c(C#Cc2cnc3cnc(-c4ccc(N)cc4)cn23)cccc1C(=O)Nc1cc(CN2CCN(C)CC2)cc(C(C)(C)C)c1`, the IC50 in data set [1] is over 1000 nM; in data set [2] it was 15.6 nM; in data set [3], 6.4 nM.

For `CN1CCN(Cc2cc(NC(=O)c3cccc(C#Cc4cnc5cnccn45)c3Cl)cc(C(F)(F)F)c2)CC1`, the IC50 in data set [1] was over 1000 nM; in data set [2], 254 nM; in data set [3], 227 nM.

`Cc1c(C#Cc2cnc3cnc(-c4ccc(N)cc4)cn23)cccc1C(=O)Nc1cc(CN2CCN(C)CC2)cc(-c2ccccc2)c1`: the figures for the IC50 in data set [1], in data set [2] and in data set [3] were over 1000 nM, 24.2 nM and 7.34 nM, respectively.

Consider `CCCc1c(C#Cc2cnc3cnccn23)cccc1C(=O)Nc1cc(CN2CCN(C)CC2)cc(C(F)(F)F)c1`, for which the IC50 in data set [1], in data set [6], in data set [2] and in data set [3] was over 1000 nM throughout.

On to `CCc1c(C#Cc2cnc3cnccn23)cccc1C(=O)Nc1cc(CN2CCN(C)CC2)cc(C(F)(F)F)c1`, for which the results for the IC50 in data set [1], in data set [2] and in data set [3] were over 1000 nM, 315 nM and 186 nM, respectively.

`Cc1c(C#Cc2cnc3cnc(-c4ccncc4)cn23)cccc1C(=O)Nc1cc(CN2CCN(C)CC2)cc(C(F)(F)F)c1`: the IC50 was over 1000 nM in data set [1], 43.5 nM in data set [2] and 28.8 nM in data set [3].

For `CC(C)c1c(C#Cc2cnc3cnccn23)cccc1C(=O)Nc1cc(CN2CCN(C)CC2)cc(C(F)(F)F)c1`, the IC50 in data set [1], in data set [6], in data set [2] and in data set [3] was over 1000 nM throughout.

With `Cc1cc(C#Cc2cnc3cnccn23)cc(C(=O)Nc2cc(CN3CCN(C)CC3)cc(C(F)(F)F)c2)c1`, the IC50 is 449 nM in data set [1], 178 nM in data set [2] and 132 nM in data set [3].
